The text below walks through data of ChEMBL document CHEMBL4376838, “Discovery of Novel Celastrol Derivatives as Hsp90-Cdc37 Interaction Disruptors with Antitumor Activity” (J Med Chem, 2019).

Molecules are shown by their SMILES. Active and inactive are the calls of the source. The rule behind the calls is not given here.

Test [1] relates to A549. Briefly: Induction of cell cycle arrest in human A549 cells assessed as accumulation at G1 phase at 0.2 uM incubated for 24 hrs by PI staining based flow cytometric analysis (reference value: 60.14%). It counts as functional. The procedure, abridged: (§1)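 A549 cells (4×10^5 per 6 cm dish) were grown 24 h, then exposed to compound (0.2, 0.4, 0.8 μM) or DMSO for 24 h. Cells fixed in 75% ethanol at −20 °C for at least 12 h, treated with RNase A at 37 °C for 30 min, then stained with PI for 15 min in the dark. Analysed by flow cytometry, mean ± SD, n = 3.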
(In general: Flow cytometry measures light scatter and fluorescence of single cells or particles in a stream.)

Test [2] has as its system A549. The experiment in a line: Induction of apoptosis in human A549 cells assessed as early apoptotic cells at 0.6 uM incubated for 48 hrs by Annexin V-FITC and PI staining based flow cytometric analysis (reference value: 0.5%). The class given is functional.
The target in test [3] is T1, Hsp90 co-chaperone Cdc37 (Homo sapiens) (UniProt Q16543).
T1 sequence (whole entry): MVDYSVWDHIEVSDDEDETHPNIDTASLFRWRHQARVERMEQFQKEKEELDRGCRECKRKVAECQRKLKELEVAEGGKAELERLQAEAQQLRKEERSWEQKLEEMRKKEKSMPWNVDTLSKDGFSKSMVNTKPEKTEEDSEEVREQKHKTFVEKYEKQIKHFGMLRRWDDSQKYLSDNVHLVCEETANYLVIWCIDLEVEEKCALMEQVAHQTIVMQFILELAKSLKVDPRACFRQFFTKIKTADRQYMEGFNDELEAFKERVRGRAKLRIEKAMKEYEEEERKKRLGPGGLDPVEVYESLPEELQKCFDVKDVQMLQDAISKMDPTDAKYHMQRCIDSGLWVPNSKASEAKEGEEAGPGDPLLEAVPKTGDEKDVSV
The experiment in a line: Binding affinity to Cdc37 in human A549 cells assessed as inhibition of HSP90-Cdc37 interaction by measuring increase in cleaved caspase-3 protein level at 1.25 to 5 uM incubated for 12 hrs by Western blot analysis. The class given is cell-based. The procedure, abridged: (§2)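 A549 cells (5×10^5 per 6 cm dish) were allowed to settle 12 h, then treated with DMSO or compound at the indicated concentrations for 12 h. Lysates were adjusted to 3 mg/ml protein by BCA and resolved on 10% SDS-PAGE, then Western blotted. β-actin or Hsp90 served as the loading control. Three separate experiments, mean ± SD.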
(In general: In western blotting, separated proteins are transferred to a membrane and probed.)

Test [4] addresses T1, Hsp90 co-chaperone Cdc37 (Homo sapiens). Briefly: Binding affinity to recombinant Cdc37 (unknown origin) assessed as inhibition of biotin labeled 3-[3-cyano-3-(4-fluorophenyl)prop-2-enoyl]oxypropyl(2R,4aS,6aR,6aS,14aS,14bR)-10-hydroxy-2,4a,6a,6a,9,14a-hexamethyl-11-oxo-1,3,4,5,6,13,14,14b-octahydropicene-2-carboxylate binding to enzyme at 0.25 to 0.5 uM incubated with compound for 2 hrs before or after incubation with biotin labeled 3-[3-cyano-3-(4-fluorophenyl)prop-2-enoyl]oxypropyl(2R,4aS,6aR,6aS,14aS,14bR)-10-hydroxy-2,4a,6a,6a,9,14a-hexamethyl-11-oxo-1,3,4,5,6,13,14,14b-octahydropicene-2-carboxylate for 2 hrs by pull down assay based immunoblot analysis. The gist of the method: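 Recombinant Cdc37 ([…]) incubated with varying compound concentrations for 2 h, either before or after a 2 h incubation with biotinylated probe (0.5 μM) at 10 °C. Biotin alone served as control. Probe-bound protein captured on streptavidin beads, and input and bound fractions immunoblotted.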

For test [5], the system named is A549. Briefly: Induction of cell cycle arrest in human A549 cells assessed as increase in accumulation at G0/G1 phase incubated for 24 hrs by PI staining based flow cytometric analysis. The class given is functional. The procedure, abridged:
as §1

Test [6] relates to A549. The experiment in a line: Induction of apoptosis in human A549 cells assessed as increase in late apoptotic cells incubated for 48 hrs by Annexin V-FITC and PI staining based flow cytometric analysis. The class given is functional, cell-based.
Test [7] has as its target T1, Hsp90 co-chaperone Cdc37 (Homo sapiens). Briefly: Binding affinity to Cdc37 in human A549 cells assessed as inhibition of HSP90-Cdc37 interaction by measuring decrease in CDK4 protein level at 5 uM incubated for 12 hrs by Western blot analysis. It counts as cell-based. The gist of the method: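 A549 cells seeded 5×10^5 per 6 cm dish, grown 12 h, then exposed to compound or DMSO for 12 h. Lysates adjusted to 3 mg/ml protein (BCA), run on 10% SDS-PAGE, immunoblotted for p-Akt and Cdk4. Band levels quantified against Hsp90 loading control. Three separate experiments, mean ± SD.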

Test [8] concerns A549. Briefly: Induction of morphological apoptosis in human A549 cells assessed as increase in cells with chromatin condensation at 0.3 to 1.2 uM incubated for 48 hrs by Hoechst 33342 and PI staining based fluorescence microscopic method. It counts as functional, cell-based. The procedure, abridged: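 A549 cells (4×10^5 per 6 cm dish) were grown 24 h, then exposed to compound at the indicated concentrations or DMSO for 48 h. After PBS washes, cells were stained with Hoechst 33342 (10 µg/ml) plus PI for 5 min at room temperature in the dark and imaged by fluorescence microscopy for nuclear morphology.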

The test system of test [9] is A549. Briefly: Induction of cell cycle arrest in human A549 cells assessed as accumulation at S phase at 0.4 uM incubated for 24 hrs by PI staining based flow cytometric analysis (reference value: 27.59%). The class given is functional. The gist of the method: as §1
The subject of test [10] is A549. Briefly: Induction of mitochondrial membrane potential loss in human A549 cells assessed as cells with depolarized mitochondria by measuring increase in J-monomer green fluorescence intensity at 0.4 uM incubated for 24 hrs by JC1 staining based fluorescence microscopic method (reference value: 1.5%). It counts as functional.
Test [11] has as its system A549. The experiment in a line: Induction of apoptosis in human A549 cells assessed as viable cells at 0.6 uM incubated for 48 hrs by Annexin V-FITC and PI staining based flow cytometric analysis (reference value: 95.5%). The class given is functional. As to conditions: A549, 48 h, read-out: Activity.
Test [12] relates to A549. Briefly: Induction of cell cycle arrest in human A549 cells assessed as accumulation at S phase at 0.8 uM incubated for 24 hrs by PI staining based flow cytometric analysis (reference value: 27.59%). It counts as functional. The procedure, abridged: as §1
For test [13], the system named is A549. Briefly: Induction of mitochondrial membrane potential loss in human A549 cells assessed as cells with hyperpolarized mitochondria by measuring decrease in J-aggregates red fluorescence intensity at 0.2 uM incubated for 24 hrs by JC1 staining based fluorescence microscopic method (reference value: 98.4%). It counts as functional. More on the design: scale not given: the % may be the effect or the level left.

For test [14], the system named is A549. The experiment in a line: Antiproliferative activity against human A549 cells assessed as inhibition of cell growth at 1.5 uM incubated for 48 hrs by MTT assay relative to control. It counts as functional. As to conditions: A549, 48 h, read-out: GI.
In test [15] the target is T1, Hsp90 co-chaperone Cdc37 (Homo sapiens). Briefly: Binding affinity to Cdc37 in human A549 cells assessed as inhibition of HSP90-Cdc37 interaction by measuring increase in BAX protein level at 1.25 to 5 uM incubated for 12 hrs by Western blot analysis. The class given is cell-based. The procedure, abridged:
as §2

Test [16] concerns A549. The experiment in a line: Induction of apoptosis in human A549 cells assessed as necrotic cells at 0.3 uM incubated for 48 hrs by Annexin V-FITC and PI staining based flow cytometric analysis (reference value: 1.0%). The class given is functional.
The test system of test [17] is A549. Briefly: Induction of cell cycle arrest in human A549 cells assessed as accumulation at G2 phase at 0.2 uM incubated for 24 hrs by PI staining based flow cytometric analysis (reference value: 19.37%). The class given is functional. The procedure, abridged: as §1
Test [18] deals with A549. The experiment in a line: Induction of apoptosis in human A549 cells assessed as viable cells at 0.3 uM incubated for 48 hrs by Annexin V-FITC and PI staining based flow cytometric analysis (reference value: 95.5%). The class given is functional. Particulars: A549, 48 h, read-out: Activity.

Regarding `CC1=C(O)C(=O)C=C2C1=CC=C1[C@@]2(C)CC[C@@]2(C)[C@@H]3C[C@](C)(C(=O)OCCCOC(=O)/C=C(\C#N)c4ccc(F)cc4)CC[C@]3(C)CC[C@]12C`, the Activity in the test on A549 [1] is 64.36%; in the test on A549 [2], 5.9%; with A549 [5], “Dose-dependent effect”; in the test with A549 [6], “Dose-dependent effect”; with A549 [9], 23.34%; with A549 [10], 18.7%. The Activity in the test with A549 [12] was determined as 23.85%; in the test with A549 [13], 84.2%; with A549 [16], 3.3%; in the test with A549 [17] it was 16.78%. In addition, the inhibition entry in test [3], in test [7] and in [15] was “Active” throughout. The result (in test [4]; in the test on A549 [8]) was Active. Moreover, in the test on A549 [11], the viability at 0.6 µM came to 71.2%. Also, the inhibition of growth at 1.5 µM in the test on A549 [14] is 78.5%. Also, in the test on A549 [18], the viability at 0.3 µM amounted to 85.2%.
